Reference: ChEMBL document CHEMBL6182827 (RSC Med Chem, 2025)
pKi: −log10 of the molar value. The source made the active and inactive calls. No cut-off for these calls is given here.

Columns and labels:
[1] = target: Sigma non-opioid intracellular receptor 1 (Rattus norvegicus, UniProt Q9R0C9); experiment: Displacement of [3H]-pentazocine from sigma 1 receptor in male Sprague-Dawley rat liver membrane assessed as inhibition constant by liquid scintillation counter analysis; assay type: cell membranes
Mu-type opioid receptor = Mu-type opioid receptor (Rattus norvegicus, UniProt P33535); experiment: Displacement of [3H]-DAMGO from MOR in male Sprague-Dawley rat brain membrane assessed as inhibition constant incubated for 45 mins by liquid scintillation counter analysis; assay type: cell membranes
[2] = target: Kappa-type opioid receptor (Cavia porcellus, UniProt P41144); experiment: Displacement of [3H]-U69593 from KOR in male Dunkin-Hartley guinea pig brain membrane assessed as inhibition constant incubated for 30 mins by liquid scintillation counter analysis; assay type: cell membranes
[3] = target: T1, Sigma intracellular receptor 2 (Rattus norvegicus, UniProt Q5U3Y7); experiment: Displacement of [3H]-DTG from sigma 2 receptor in male Sprague-Dawley rat liver membrane assessed as inhibition constant in presence of pentazocine by liquid scintillation counter analysis; assay type: cell membranes
T1 sequence (Q5U3Y7 whole entry): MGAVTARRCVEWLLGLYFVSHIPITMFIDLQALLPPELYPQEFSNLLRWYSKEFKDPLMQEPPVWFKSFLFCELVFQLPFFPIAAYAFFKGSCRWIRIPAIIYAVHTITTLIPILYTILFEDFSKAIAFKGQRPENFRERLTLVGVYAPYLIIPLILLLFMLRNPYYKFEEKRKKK

[4] = target: Delta-type opioid receptor (Rattus norvegicus, UniProt P33533); experiment: Displacement of [3H]-Deltorphin from DOR in male Sprague-Dawley rat brain membrane assessed as inhibition constant incubated for 45 mins by liquid scintillation counter analysis; assay type: cell membranes
Mus musculus [5] = experiment: Antinociceptive activity in formalin-induced male CD1 mouse model assessed as effect on nociceptive behavior by measuring behavioral pain (phase II) at 3 mg/kg, ip pre-administered with compound for 20 mins followed by formalin induction and measured for 1 hrs; assay type: functional, organism-based; conditions: time 80.0 min
In short: (§1)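 Male CD1 mice, 8–12 weeks, randomized and acclimated 20 min. Drug in saline with 0.5% v/v DMSO given i.p. 20 min before formalin (5%, 10 μL) into the right hind-paw plantar surface. Licking, flicking or shaking of the injected paw recorded every 5 min for 1 h by a blinded observer.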

[6] = Stability of the compound in C57 mouse plasma at 200 uM measured at >= 20 mins by RP-HPLC analysis; assay type: ADME, cell-free
In short: (§2)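 A 10 mM DMSO stock was added to C57 mouse plasma prewarmed to 37 °C (final 200 μM) and held at 37 ± 0.5 °C. Samples taken at 0, 1, 5, 20 and 60 min were deproteinized 1:1 with acetonitrile containing 0.1% HCOOH (100 μM), centrifuged, filtered, and analysed by C18 RP-HPLC-DAD. Duplicates; t1/2 from a one-phase exponential decay fit with the plateau fixed at 0.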

[7] = Stability of the compound in C57 mouse plasma assessed as retention time at 200 uM measured up to 60 mins by RP-HPLC analysis; assay type: ADME, cell-free; conditions: 1 h; in short: as §2
Mus musculus [8] = experiment: Antinociceptive activity in formalin-induced male CD1 mouse assessed as reduction in nociceptive behavior by measuring decrease in lifting/licking time at behavioral pain phase (II) at 5 to 7 mg/kg, ip pre-administered with compound for 20 mins followed by formalin induction and measured for 1 hrs; assay type: functional, organism-based; conditions: dose 5-7 mg/kg, time 80.0 min; in short: as §1
[9] = Stability of the compound in C57 mouse plasma assessed as half life at 200 uM measured up to 60 mins by RP-HPLC analysis; assay type: ADME, cell-free; conditions: 1 h; in short: as §2
[10] = Stability of the compound in C57 mouse plasma at 200 uM measured up to 5 mins by RP-HPLC analysis; assay type: ADME, cell-free; in short: as §2
Mus musculus [11] = experiment: Antinociceptive activity in formalin-induced male CD1 mouse assessed as reduction in nociceptive behavior by measuring decrease in flinches at behavioral pain phase (II) at 5 to 7 mg/kg, ip pre-administered with compound for 20 mins followed by formalin induction and measured for 1 hrs; assay type: functional, organism-based; conditions: dose 5-7 mg/kg, time 80.0 min; in short: as §1
[12] = Chemical stability of the compound in aqueous phosphate buffer at pH 7.4 assessed as half life at 200 uM by RP-HPLC analysis; assay type: physicochemical; conditions: pH 7.4, 200 µM
In short: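 A 10 mM DMSO stock was added to pH 7.4 phosphate buffer prewarmed to 37 °C (final 200 μM) and held at 37 ± 0.5 °C for up to 300 min. Aliquots were mixed 1:1 with acetonitrile (100 μM), filtered and run on C18 RP-HPLC with DAD at 285 nm against a 10–250 μM calibration curve. Duplicates; t1/2 from a one-phase exponential decay fit.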

Mus musculus [13] = experiment: Antinociceptive activity in formalin-induced male CD1 mouse model assessed as effect on nociceptive behavior by measuring rapid pain response (phase I) at 3 to 7 mg/kg, ip pre-administered with compound for 20 mins followed by formalin induction and measured for 1 hrs; assay type: functional, organism-based; conditions: dose 3-7 mg/kg, time 80.0 min; in short: as §1

Sequence of Kappa-type opioid receptor (P41144 whole entry): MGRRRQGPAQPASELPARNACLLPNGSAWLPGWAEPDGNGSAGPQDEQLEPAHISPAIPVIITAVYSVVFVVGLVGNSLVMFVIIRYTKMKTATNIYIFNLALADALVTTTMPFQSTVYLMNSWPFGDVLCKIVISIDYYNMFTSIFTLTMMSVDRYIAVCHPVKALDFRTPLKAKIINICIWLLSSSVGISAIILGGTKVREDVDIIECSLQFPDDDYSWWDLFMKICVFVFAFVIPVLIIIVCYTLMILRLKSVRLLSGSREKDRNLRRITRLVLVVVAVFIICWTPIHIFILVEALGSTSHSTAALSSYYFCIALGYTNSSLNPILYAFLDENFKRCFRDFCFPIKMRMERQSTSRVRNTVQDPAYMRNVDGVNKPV
Sequence of Sigma non-opioid intracellular receptor 1 (Q9R0C9 whole entry): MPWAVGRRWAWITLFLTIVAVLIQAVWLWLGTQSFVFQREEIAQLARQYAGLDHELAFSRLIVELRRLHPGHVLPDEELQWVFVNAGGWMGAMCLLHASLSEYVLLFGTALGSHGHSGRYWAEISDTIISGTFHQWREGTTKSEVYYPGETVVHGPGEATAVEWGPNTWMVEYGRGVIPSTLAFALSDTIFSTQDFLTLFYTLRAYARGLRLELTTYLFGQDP
Sequence of Delta-type opioid receptor (P33533 whole entry): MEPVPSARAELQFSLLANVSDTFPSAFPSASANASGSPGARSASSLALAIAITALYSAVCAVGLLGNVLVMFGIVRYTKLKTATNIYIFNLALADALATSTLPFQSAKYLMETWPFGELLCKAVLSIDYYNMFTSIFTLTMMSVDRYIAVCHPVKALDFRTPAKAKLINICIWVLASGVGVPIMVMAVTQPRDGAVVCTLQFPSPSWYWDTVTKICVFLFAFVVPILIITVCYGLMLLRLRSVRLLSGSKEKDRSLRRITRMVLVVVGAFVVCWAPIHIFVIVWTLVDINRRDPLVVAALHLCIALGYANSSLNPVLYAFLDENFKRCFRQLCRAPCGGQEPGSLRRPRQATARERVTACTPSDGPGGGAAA
Sequence of Mu-type opioid receptor (P33535 whole entry): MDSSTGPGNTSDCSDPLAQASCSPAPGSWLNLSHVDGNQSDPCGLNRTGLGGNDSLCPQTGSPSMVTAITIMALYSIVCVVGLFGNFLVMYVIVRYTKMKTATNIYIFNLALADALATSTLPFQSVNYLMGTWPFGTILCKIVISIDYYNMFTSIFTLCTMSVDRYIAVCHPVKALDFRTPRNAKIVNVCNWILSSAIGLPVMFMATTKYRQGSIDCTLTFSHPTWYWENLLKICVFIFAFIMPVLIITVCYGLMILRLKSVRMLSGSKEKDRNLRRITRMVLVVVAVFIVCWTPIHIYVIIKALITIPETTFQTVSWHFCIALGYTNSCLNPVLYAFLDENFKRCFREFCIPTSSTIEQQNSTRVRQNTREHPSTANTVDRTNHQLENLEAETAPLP

SMILES	pKi [1]	pKi (Mu-type opioid receptor)	pKi [2]	pKi [3]	pKi [4]	Activity (Mus musculus [5])	Stability [6]	Retention_time [7] [min]	Activity (Mus musculus [8])	t1/2 [9] [h]	Stability [10]	Activity (Mus musculus [11])	t1/2 [12] [h]	Activity (Mus musculus [13])
COC(=O)CCN1CC[C@]2(C)c3cc(O)ccc3C[C@H]1[C@H]2C	< 5.00	< 5.30	< 5.30	< 5.00	< 5.30									
COC(=O)CCCN1CC[C@]2(C)c3cc(O)ccc3C[C@H]1[C@H]2C	6.80	< 5.30	< 5.30	< 5.00	< 5.30									
C[C@@H]1[C@@H]2Cc3ccc(O)cc3[C@@]1(C)CCN2CCC(=O)O	< 5.00	< 5.30	< 5.30	< 5.00	< 5.30									
C[C@@H]1[C@@H]2Cc3ccc(O)cc3[C@@]1(C)CCN2CCCC(=O)O	< 5.00	< 5.30	< 5.30	< 5.00	< 5.30									
CCOC(=O)C(CCN1CC[C@]2(C)c3cc(O)ccc3C[C@H]1[C@H]2C)c1ccccc1 (mixture of isomers)	7.56	< 5.30	< 5.30	< 6.00	< 5.30	Not active; Compound Did Not Significantly Modify Licking And Flicking/Shanking Time Of Injected Paw	Unstable	10.52	Active	0.5178	Stable	Active	5	Not active; Compound Did Not Significantly Modify Licking And Flicking/Shanking Time Of Injected Paw
C[C@@H]1[C@@H]2Cc3ccc(O)cc3[C@@]1(C)CCN2CCC(C(=O)O)c1ccccc1 (mixture of isomers)	< 5.00	< 5.30	< 5.30	< 5.00	< 5.30									
C[C@@H]1[C@@H]2Cc3ccc(O)cc3[C@@]1(C)CCN2CC(C(=O)O)c1ccccc1 (mixture of isomers)	6.18	< 5.30	< 5.30	< 5.00	< 5.30									
CCOC(=O)C(CCCN1CC[C@]2(C)c3cc(O)ccc3C[C@H]1[C@H]2C)c1ccccc1 (mixture of isomers)	6.23	< 5.30	< 5.30	< 5.00	< 5.30									
C[C@@H]1[C@@H]2Cc3ccc(O)cc3[C@@]1(C)CCN2CCCC(C(=O)O)c1ccccc1 (mixture of isomers)	< 5.00	< 5.30	< 5.30	< 5.00	< 5.30									
CCOC(=O)C(CN1CC[C@]2(C)c3cc(O)ccc3C[C@H]1[C@H]2C)c1ccccc1 (mixture of isomers)	< 5.00	< 5.30	< 5.30	< 5.00	< 5.30									
